Results published in ChEMBL document CHEMBL1148339, “Synthesis, structure-activity relationships, and drug resistance of beta-d-3'-fluoro-2',3'-unsaturated nucleosides as anti-HIV Agents” (J Med Chem, 2004).

Target: T1, Adenosine deaminase (Bos taurus) (UniProt P56658)
T1 sequence (whole entry): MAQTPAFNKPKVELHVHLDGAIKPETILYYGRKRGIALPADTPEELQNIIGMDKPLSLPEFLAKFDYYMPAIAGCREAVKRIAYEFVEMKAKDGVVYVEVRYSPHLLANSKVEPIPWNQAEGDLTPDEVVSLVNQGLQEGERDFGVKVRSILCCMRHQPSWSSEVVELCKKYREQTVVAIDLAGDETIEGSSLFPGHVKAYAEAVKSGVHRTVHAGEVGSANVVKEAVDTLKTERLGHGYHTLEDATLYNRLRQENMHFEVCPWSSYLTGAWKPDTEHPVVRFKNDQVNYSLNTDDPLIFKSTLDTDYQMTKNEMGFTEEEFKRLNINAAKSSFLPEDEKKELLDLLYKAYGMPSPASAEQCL
Experiment: Kcat/KM of compound against adenosine deaminase (ADA) was determined
In short: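 Deamination by calf intestinal mucosa adenosine deaminase (0.15 units, MW 33 000, in 2 mL) in phosphate buffer pH 7.4 at 25 °C, substrate 15–100 μM, monitored by UV at 265 nm. Initial rates from graphical fitting of concentration vs time; Vmax and KM from Lineweaver–Burk plot, kcat calculated from enzyme amount.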

Nc1ncnc2c1ncn2[C@@H]1O[C@H](CO)[C@@H](O)[C@H]1O
k cat/Km: 3.1e+06 M⁻¹ s⁻¹
